Measurements pooled from the literature.
Protocols differ between the studies behind these lines.
Cell line: BEAS-2B
Effect on: cell growth or viability
Technique: MTT

SMILES	setting	IC50
OC1CCN(c2ccc(/C=N/NC(=S)Nc3cccc(Cl)c3Cl)cc2)CC1	24 h	16.9 µM
Cc1cc(Cn2ccnc2)nn1C	24 h	> 800 µM
C/C(=N\C(=S)/N=C(\C)c1c(O)c2ccccc2oc1=O)c1c(O)c2ccccc2oc1=O	48 h	9.01 µM
COc1cccc2c1C(=O)c1c(O)c3c(c(O)c1C2=O)C[C@@](O)(C(=O)CO)C[C@@H]3O[C@H]1C[C@H](N)[C@H](O)[C@H](C)O1	24 h	> 100 µM
C/C(=N\NC(=O)/N=C(\C)c1c(O)c2ccccc2oc1=O)c1c(O)c2ccccc2oc1=O	48 h	50.3 µM
OC1CCN(c2ccc(/C=N/NC(=S)NCCc3ccccc3)cc2)CC1	24 h	15 µM
CC(=O)c1c(O)c2ccccc2oc1=O	48 h	28.9 µM
OC1CCN(c2ccc(/C=N/NC(=S)NCc3ccccc3)cc2)CC1	24 h	12.6 µM
Cc1cc(C)n(Cn2cnc3ccccc32)n1	24 h	739 µM
C/C(=N\C(=O)/N=C(\C)c1c(O)c2ccccc2oc1=O)c1c(O)c2ccccc2oc1=O	48 h	21.9 µM
Cc1cc(C)n(Cn2ccnc2)n1	24 h	339 µM
OC1CCN(c2ccc(/C=N/NC(=S)NC3CCCCC3)cc2)CC1	24 h	14.5 µM
CCOC(=O)c1cc(C)n(Cn2cnc3ccccc32)n1	24 h	422 µM
C[C@H]1[C@H](C)CC[C@]2(C(=O)O)CC[C@]3(C)C(=CC[C@@H]4[C@@]5(C)CC[C@H](O)C(C)(C)[C@@H]5CC[C@]43C)[C@H]12	24 h	16 µM
